Source: PubChem (several laboratories)
A selection: hits, their analogues and other compounds. The true share with any hit is near 9.4%.
Lmaj promast: Leishmania major promastigote growth inhibition, primary screen. inhibition, % at 10 µM. Leishmania major promastigotes, resazurin fluorescence viability. 9% of 200,000 active; in the data active = inhibition above about 50%;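 note: promastigotes grown with compound for 44 hours at 28 °C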
Mdm2-MdmX inh: inhibitors of human Mdm2-MdmX association, primary screen, cell-based, luminescence, split luciferase, SaOS-2, uHTS | Protein Mdm4 (Homo sapiens) + E3 ubiquitin-protein ligase Mdm2 (Homo sapiens), … | SaOS-2 split-luciferase Mdm2/MdmX complementation | inhibition, % at 8 µM | 3% of 330,000 active;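 active = inhibition of at least 50% at 8 µM in the primary screen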
Target sequence (O15151 whole entry, looked up): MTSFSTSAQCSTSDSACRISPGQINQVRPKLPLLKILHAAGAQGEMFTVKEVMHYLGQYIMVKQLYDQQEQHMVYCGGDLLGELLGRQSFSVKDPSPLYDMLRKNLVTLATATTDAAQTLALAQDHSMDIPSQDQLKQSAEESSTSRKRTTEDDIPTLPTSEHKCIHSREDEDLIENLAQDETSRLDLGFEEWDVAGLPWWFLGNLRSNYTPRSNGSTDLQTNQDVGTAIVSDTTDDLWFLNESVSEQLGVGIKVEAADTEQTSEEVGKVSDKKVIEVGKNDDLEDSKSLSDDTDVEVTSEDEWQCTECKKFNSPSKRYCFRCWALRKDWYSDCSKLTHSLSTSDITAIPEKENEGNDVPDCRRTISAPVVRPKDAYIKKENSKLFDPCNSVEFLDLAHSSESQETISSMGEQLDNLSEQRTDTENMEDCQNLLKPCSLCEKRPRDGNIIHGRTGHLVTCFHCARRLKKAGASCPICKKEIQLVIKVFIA
Target sequence (Q00987 whole entry, looked up): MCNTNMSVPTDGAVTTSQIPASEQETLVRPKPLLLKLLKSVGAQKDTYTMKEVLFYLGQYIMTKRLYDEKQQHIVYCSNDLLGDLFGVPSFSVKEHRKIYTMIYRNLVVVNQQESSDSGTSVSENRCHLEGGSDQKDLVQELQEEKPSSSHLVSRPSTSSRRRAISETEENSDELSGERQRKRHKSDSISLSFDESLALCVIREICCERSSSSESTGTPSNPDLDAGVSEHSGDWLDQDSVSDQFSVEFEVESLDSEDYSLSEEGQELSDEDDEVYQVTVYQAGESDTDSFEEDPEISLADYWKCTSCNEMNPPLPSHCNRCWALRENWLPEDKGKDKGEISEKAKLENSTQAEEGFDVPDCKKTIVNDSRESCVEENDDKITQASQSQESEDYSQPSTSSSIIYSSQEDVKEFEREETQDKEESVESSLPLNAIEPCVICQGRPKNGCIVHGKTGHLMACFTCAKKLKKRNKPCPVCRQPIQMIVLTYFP
SKKanGAS inh: S. pyogenes SKKanGAS growth inhibitors in kanamycin, primary screen, streptokinase expression inhibitor project, SKKanGAS strain, BacTiter-Glo luminescence; 6 h; inhibition, % at 7.5 µM; 1.3% of 300,000 active;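 active = mean replicate score, as percent of positive control median, at least 50; inconclusive = mean below 50 but one replicate at or above 50; inactive = mean and every replicate below 50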;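 note: strain carries kanamycin resistance gene driven by streptokinase promoter and grows in 40 µg/ml kanamycin; loss of luminescence reflects streptokinase promoter inhibition or plain growth inhibition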
T cruzi repl: inhibitors of intracellular T. cruzi growth, primary screen, luminescence, NIH3T3 host cells. T. cruzi beta-gal in NIH3T3, 90 h. inhibition, % (no concentration beside the values). 1.4% of 300,000 active;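 active = mean inhibition across valid replicates above about 55%, limit read from the data; inconclusive = mean below that limit but half or more replicates reach it; inactive = mean below it, under half of replicates reach it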;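 note: signal also drops with host cell toxicity which is not excluded here; higher percent means less beta-gal luminescence so fewer parasites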
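Material: NIH/3T3 host cells with β-galactosidase reporter T. cruzi; Input: 5,000 host fibroblasts per well; Medium: DMEM, 2% fetal bovine serum; Compound: 50 nL DMSO compound solution per well; Schedule: 3 h host attachment, then at least 90 h co-culture; Detection: luminescent β-galactosidase signal after 60 min lysis.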
Beta cell apopt: inhibitors of cytokine-induced beta cell apoptosis, primary screen, luminescence. INS-1E cytokine-induced death, ATP luminescence, 48 h; percent of positive-control rescue, neutral wells zero. protection from apoptosis, % (concentration not given with the values). 0.8% of 300,000 active. AID 435005, 2010;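 active = Every replicate reaches about 75%, or at least half do and their mean reaches it too, limit read from the data; inconclusive = At least half of replicates reach the limit but their mean does not; inactive = Under half of replicates reach the limit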;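 note: higher means more ATP so stronger rescue from cytokine killing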
CSC inhib: cancer stem cell viability inhibitors, primary screen, luminescence. inhibition, % at 7.5 µM. 1.1% of 300,000 active. cancer stem cell-like cells viability; in the data active = inhibition above about 75%; inconclusive = no clear call, values can overlap the other calls; tested in HMLE shEcad cells
Mdm2 MdmX conf: Mdm2-MdmX complex disruptors, retested hits, confirmation, luminescence, single concentration | AID 489028, 2010 | inhibition, % at 8 µM | shares compounds with Mdm2-MdmX inh | 55% of 10,000 active | Mdm2-MdmX binding, luminescent assay; in the data active = inhibition above about 40%
Full FLuc ctr: full-length luciferase signal inhibition, confirmation, counter-screen for Mdm2/MdmX interaction inhibitor project, cell-based, single concentration, SaOS-2. shares compounds with Mdm2-MdmX inh. SaOS-2 full-length luciferase counterscreen, luminescence. inhibition, % at 8 µM. 77% of 6,200 active;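 active = mean inhibition at 8 µM reaching about 37%, which flags the compound as non-specific, limit read from the data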;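 note: p53-null SaOS-2 cells with luciferase driven by a doxycycline-inducible promoter; compound on cells about two nights before reading with doxycycline added after day one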
Numbers stand for hits; . = inactive; ? = inconclusive; / = no result shown.

SMILES	Lmaj promast	Mdm2-MdmX inh	SKKanGAS inh	T cruzi repl	Beta cell apopt	CSC inhib	Mdm2 MdmX conf	Full FLuc ctr
Cc1ccc(S(=O)(=O)n2cc(-c3ccccc3)c3ccccc32)cc1	/	63	/	/	.	99	57	82
CCCCCCCNC(=O)C1(CC2CC(c3ccc(Cl)cc3)=NO2)CCN(C(=O)Cc2ccc(F)cc2)CC1 (stereo not given)	/	.	.	.	.	.	/	/
CN1CCN(c2ccc(NC(=O)c3ccc([N+](=O)[O-])o3)cc2Cl)CC1	/	64	.	.	.	.	50	.
COCCN(CCOC)C(=O)c1ccc(SCc2ccc(C)cc2)c([N+](=O)[O-])c1	.	.	.	.	.	.	/	/
COc1ccc(OC)c(NC(=O)c2cc(OC(C)=O)cc(C(=O)Nc3cc(OC)ccc3OC)c2)c1	/	56	.	.	.	.	.	/
COc1cccc(-n2nc(C(N)=O)c(O)cc2=O)c1	.	.	.	.	.	.	/	/
O=C(Nc1ccc([N+](=O)[O-])cc1)c1nc[nH]c1C(=O)NC1CCCCC1	64	67	.	.	.	.	.	/
CCCCN1CCCC1CNC(=O)c1cc(C#N)c2ccccc2c1OC (stereo not given)	/	.	.	.	/	.	/	/
CC1CN(Cc2nc3ccccc3c(=O)[nH]2)CC(C)O1 (stereo not given)	.	.	.	.	.	.	/	/
COc1ccc(C[C@H](N)C(=O)N[C@H]2[C@@H](O)[C@H](n3cnc4c(N(C)C)ncnc43)O[C@@H]2CO)cc1	/	96	/	/	/	.	99	54
O=C(Nc1ccc(F)cc1)c1cc(-c2ccccn2)nc2c(Cl)cccc12	/	60.0	.	.	.	.	46.1	61.5
Cc1c(C)c(C)c(S(=O)(=O)N2CCNCC2)c(C)c1C	.	.	.	.	.	.	/	/
O=C(Nc1nc(-c2ccccn2)cs1)Nc1ccc(F)cc1F	/	59	90	55	77	.	44	51
O=[N+]([O-])c1ccc(Cl)c2cccnc12	.	.	.	.	.	.	/	/
Cc1oc(C)c2c(=O)ccc3c(c12)OC(N)=C(C#N)C3c1ccccc1Cl (stereo not given)	.	.	.	/	.	.	/	/
O=C(CSc1nnc(NC2CCCCC2)s1)Nc1ccc2c(c1)C(=O)c1ccccc1C2=O	.	.	.	.	.	.	/	/
CCCC1=C(C(=O)OCC)C(c2cccs2)n2ncnc2N1 (stereo not given)	/	.	.	.	.	.	/	/
CCN(CC(=O)Nc1cc(C)on1)CC(=O)Nc1ccccc1C(F)(F)F	/	.	/	/	.	/	/	/
Cc1cc(/C=N/NC(=O)c2cccc([N+](=O)[O-])c2)c(C)n1-c1ccc(Cl)cc1Cl	.	50	.	.	.	.	.	/
CC(/C=C\c1ccccc1)=C/C(=O)O	/	.	.	.	.	.	/	/
Cc1c([N+](=O)[O-])c2ccc(O)cc2n1-c1ccccc1	/	66	.	.	.	.	65	.
CCOC(=O)[C@H]1[C@H]2COc3ccc(Cl)cc3[C@@H]2N2C(=O)c3ccc(Cl)cc3NC(=O)[C@@]12C	/	53	/	/	.	.	.	/
Cc1ccc(-c2nn3cnnc3c3ccccc23)cc1	.	.	.	.	.	.	/	/
COc1ccc(NC(=O)c2cc(-c3cc(Cl)ccc3O)n[nH]2)c(OC)c1	/	69	.	.	.	.	.	/
Cc1[nH]c2ccccc2c1C(c1ccccn1)N1CCC(C)CC1 (stereo not given)	.	51	.	.	.	.	.	/
COc1ccc(OC)c(Nc2nc(-c3c(C)nc4ncccn34)cs2)c1	/	75.6	.	.	.	.	.	85.2
CCc1cc2c(=O)n(CCC(C)C)c(=S)[nH]c2s1	.	.	.	.	.	.	/	/
CC(C)N(C(=O)[C@H]1C[C@H](CC(=O)NCCC2=CCCCC2)C(=O)N2CCc3c([nH]c4cc(-c5ccco5)ccc34)[C@]12C)C(C)C	/	.	/	/	/	/	/	/
